In ChEMBL document CHEMBL1629439, “High-throughput identification of antibacterials against methicillin-resistant Staphylococcus aureus (MRSA) and the transglycosylase” (Bioorg Med Chem, 2010):
≈ marks a conversion by molar mass, not a printed value.

How the values were obtained:
Staphylococcus aureus [1] = experiment: Antimicrobial activity against oxacillin- and methicillin-resistant Staphylococcus aureus isolate Sa-OXA-R2 after 18 to 24 hrs by alamar blue assay; assay type: functional
Summary of the method: (§1)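 Broth microdilution per NCCLS standard, Mueller-Hinton broth, 8-point twofold dilutions; exponentially growing cells at 5 10^5 cells/ml with compound, 18–24 h at 37 C; 20% Alamar blue added, fluorescence read; MIC90 taken as lowest concentration preventing at least 90% growth.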

Bacillus subtilis = experiment: Antimicrobial activity against Bacillus subtilis ATCC 23857 after 18 to 24 hrs by alamar blue assay; assay type: functional
Summary of the method: (§2)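 Broth microdilution per NCCLS in Mueller-Hinton broth, 8-point twofold dilutions, 384-well format. Exponential-phase cells at 5 × 10^5 cells/ml incubated with compound 18–24 h at 37 °C, then 20% Alamar blue added and fluorescence read. MIC90 taken as the lowest concentration preventing at least 90% bacterial growth.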

Escherichia coli = experiment: Antimicrobial activity against Escherichia coli ATCC […] after 18 to 24 hrs by alamar blue assay; assay type: functional; conditions: Escherichia coli; read-out: MIC; summary of the method: as §2
Pseudomonas aeruginosa = experiment: Antimicrobial activity against Pseudomonas aeruginosa ATCC 25619 after 18 to 24 hrs by alamar blue assay; assay type: functional; conditions: Pseudomonas aeruginosa, ATCC 25619; read-out: MIC; summary of the method: as §2
Acinetobacter baumannii = experiment: Antimicrobial activity against Acinetobacter baumannii ATCC 49139 after 18 to 24 hrs by alamar blue assay; assay type: functional; conditions: Acinetobacter baumannii, ATCC 49139; read-out: MIC; summary of the method: as §2
[2] = test system: Stenotrophomonas maltophilia; experiment: Antimicrobial activity against Stenotrophomonas maltophilia ATCC 13637 after 18 to 24 hrs by alamar blue assay; assay type: functional; conditions: Stenotrophomonas maltophilia, ATCC 13637; read-out: MIC; summary of the method: as §2
Serratia marcescens = experiment: Antimicrobial activity against Serratia marcescens ATCC 14756 after 18 to 24 hrs by alamar blue assay; assay type: functional; conditions: Serratia marcescens, ATCC 14756; read-out: MIC; summary of the method: as §2
[3] = test system: Mycolicibacterium smegmatis; experiment: Antimicrobial activity against Mycobacterium smegmatis BCRC 11565 after 18 to 24 hrs by alamar blue assay; assay type: functional; conditions: Mycolicibacterium smegmatis, BCRC 11565; read-out: MIC; summary of the method: as §2
[4] = Inhibition of transglycosylase assessed as inhibition of NBD- labelled lipid II polymerization
Summary of the method: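 100 µM NBD-labelled lipid II incubated 30 min with full-length PBP (EC, SA or Mtb) and 10 ng/µl N-acetylmuramidase in 50 mM Tris-HCl pH 8.0, 10 mM MgCl2, 0.1% Triton X-100, 10% DMSO, 15% MeOH. Supernatant run on anion-exchange HPLC with 20 mM–0.5 M ammonium acetate gradient. Inhibition calculated from substrate peak-area percentage. IC50 determined. S. aureus strains share one SA enzyme.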

Staphylococcus aureus [5] = experiment: Antimicrobial activity against methicillin-resistant Staphylococcus aureus isolate NTUH4722 after 18 to 24 hrs by alamar blue assay; assay type: functional; summary of the method: as §1
Staphylococcus aureus [6] = experiment: Antimicrobial activity against methicillin-resistant Staphylococcus aureus ATCC 33592 after 18 to 24 hrs by alamar blue assay; assay type: functional; conditions: Staphylococcus aureus, ATCC 33592; read-out: MIC; summary of the method: as §1
Staphylococcus aureus [7] = experiment: Antimicrobial activity against Staphylococcus aureus ATCC 29213 after 18 to 24 hrs by alamar blue assay

O=C(Nc1ccc(Oc2cc3ccccc3cc2Cl)c(Cl)c1)c1cc(Br)cc(Br)c1O
MIC (Staphylococcus aureus [1]): ≤ 0.03 µg/mL
MIC (Bacillus subtilis): < 0.03 µg/mL
MIC (Escherichia coli): 8 µg/mL (≈ 13.7 µM)
MIC (Pseudomonas aeruginosa): 16 µg/mL (≈ 27.5 µM)
MIC (Acinetobacter baumannii): 16 µg/mL (≈ 27.5 µM)
MIC [2]: 16 µg/mL (≈ 27.5 µM)
MIC (Serratia marcescens): 16 µg/mL (≈ 27.5 µM)
MIC [3]: 0.5 µg/mL (≈ 0.859 µM)
IC90 [4]: 100 µM
MIC (Staphylococcus aureus [5]): ≤ 0.03 µg/mL
MIC (Staphylococcus aureus [6]): 4 µg/mL (≈ 6.87 µM)
MIC (Staphylococcus aureus [7]): 4 µg/mL (≈ 6.87 µM)

O=C(Nc1ccc(Oc2ccc(Br)c3ccccc23)c(Cl)c1)c1cc(Br)cc(Br)c1O
MIC (Staphylococcus aureus [1]): ≤ 0.03 µg/mL
MIC (Bacillus subtilis): < 0.03 µg/mL
MIC (Escherichia coli): 8 µg/mL (≈ 12.8 µM)
MIC (Pseudomonas aeruginosa): 16 µg/mL (≈ 25.5 µM)
MIC (Acinetobacter baumannii): 16 µg/mL (≈ 25.5 µM)
MIC [2]: 16 µg/mL (≈ 25.5 µM)
MIC (Serratia marcescens): 16 µg/mL (≈ 25.5 µM)
MIC [3]: 0.5 µg/mL (≈ 0.798 µM)
IC90 [4]: 100 µM
MIC (Staphylococcus aureus [5]): ≤ 0.03 µg/mL
MIC (Staphylococcus aureus [6]): ≤ 2 µg/mL
MIC (Staphylococcus aureus [7]): 4 µg/mL (≈ 6.38 µM)

O=C(Nc1ccc(Oc2ccc(Cl)cc2)c(Cl)c1)c1cc(Br)cc(Br)c1O
MIC (Staphylococcus aureus [1]): 0.5 µg/mL (≈ 0.94 µM)
MIC (Bacillus subtilis): < 0.03 µg/mL
MIC (Escherichia coli): 8 µg/mL (≈ 15 µM)
MIC (Pseudomonas aeruginosa): 16 µg/mL (≈ 30.1 µM)
MIC (Acinetobacter baumannii): 16 µg/mL (≈ 30.1 µM)
MIC [2]: 16 µg/mL (≈ 30.1 µM)
MIC (Serratia marcescens): 16 µg/mL (≈ 30.1 µM)
MIC [3]: 0.5 µg/mL (≈ 0.94 µM)
IC90 [4]: 100 µM
MIC (Staphylococcus aureus [5]): 0.25 µg/mL (≈ 0.47 µM)
MIC (Staphylococcus aureus [6]): 0.25 µg/mL (≈ 0.47 µM)
MIC (Staphylococcus aureus [7]): 0.5 µg/mL (≈ 0.94 µM)

O=C(Nc1cc(Cl)cc(C(=O)c2ccc(Cl)cc2)c1Cl)c1cc(Br)cc(Br)c1O
MIC (Staphylococcus aureus [1]): 8 µg/mL (≈ 13.8 µM)
MIC (Bacillus subtilis): < 0.03 µg/mL
MIC (Escherichia coli): 8 µg/mL (≈ 13.8 µM)
MIC (Pseudomonas aeruginosa): 16 µg/mL (≈ 27.7 µM)
MIC (Acinetobacter baumannii): 16 µg/mL (≈ 27.7 µM)
MIC [2]: 16 µg/mL (≈ 27.7 µM)
MIC (Serratia marcescens): 16 µg/mL (≈ 27.7 µM)
MIC [3]: 0.5 µg/mL (≈ 0.864 µM)
IC90 [4]: 100 µM
MIC (Staphylococcus aureus [5]): 8 µg/mL (≈ 13.8 µM)
MIC (Staphylococcus aureus [6]): 2 µg/mL (≈ 3.46 µM)
MIC (Staphylococcus aureus [7]): 0.5 µg/mL (≈ 0.864 µM)

O=c1c2ccccc2nc(/C=C/c2ccc([N+](=O)[O-])o2)n1CCCO
MIC (Staphylococcus aureus [1]): 2 µg/mL (≈ 5.86 µM)
MIC (Bacillus subtilis): < 0.03 µg/mL
MIC (Escherichia coli): 16 µg/mL (≈ 46.9 µM)
MIC (Pseudomonas aeruginosa): 2 µg/mL (≈ 5.86 µM)
MIC (Acinetobacter baumannii): > 256 µg/mL
MIC [2]: > 256 µg/mL
MIC (Serratia marcescens): > 256 µg/mL
MIC [3]: 1 µg/mL (≈ 2.93 µM)
MIC (Staphylococcus aureus [5]): 2 µg/mL (≈ 5.86 µM)
MIC (Staphylococcus aureus [6]): 2 µg/mL (≈ 5.86 µM)
MIC (Staphylococcus aureus [7]): 2 µg/mL (≈ 5.86 µM)

Cc1c(CC(=O)N2CCC(C(=O)O)(c3ccccc3)CC2)c(=O)oc2c(C)c3occ(-c4ccc(Cl)cc4)c3cc12
MIC (Staphylococcus aureus [1]): 2.5 µg/mL (≈ 4.39 µM)
MIC (Bacillus subtilis): > 64 µg/mL
MIC (Escherichia coli): > 256 µg/mL
MIC (Pseudomonas aeruginosa): > 256 µg/mL
MIC (Acinetobacter baumannii): > 256 µg/mL
MIC [2]: > 256 µg/mL
MIC (Serratia marcescens): > 256 µg/mL
MIC [3]: 1 µg/mL (≈ 1.75 µM)
MIC (Staphylococcus aureus [5]): 2.5 µg/mL (≈ 4.39 µM)
MIC (Staphylococcus aureus [6]): 2.5 µg/mL (≈ 4.39 µM)
MIC (Staphylococcus aureus [7]): 2.5 µg/mL (≈ 4.39 µM)

O=C(Nc1nnc(-c2ccc(Br)cc2)o1)c1cccc(C(F)(F)F)c1
MIC (Staphylococcus aureus [1]): 0.125 µg/mL (≈ 0.303 µM)
MIC (Bacillus subtilis): 0.5 µg/mL (≈ 1.21 µM)
MIC (Escherichia coli): > 256 µg/mL
MIC (Pseudomonas aeruginosa): > 256 µg/mL
MIC (Acinetobacter baumannii): > 256 µg/mL
MIC [2]: > 256 µg/mL
MIC (Serratia marcescens): > 256 µg/mL
MIC [3]: 0.5 µg/mL (≈ 1.21 µM)
MIC (Staphylococcus aureus [5]): 0.5 µg/mL (≈ 1.21 µM)
MIC (Staphylococcus aureus [6]): 1 µg/mL (≈ 2.43 µM)
MIC (Staphylococcus aureus [7]): 1 µg/mL (≈ 2.43 µM)

Cc1ccc(-c2nnc(NC(=O)c3nc4ccccc4s3)o2)c(C)c1
MIC (Staphylococcus aureus [1]): 0.25 µg/mL (≈ 0.713 µM)
MIC (Bacillus subtilis): 0.5 µg/mL (≈ 1.43 µM)
MIC (Escherichia coli): > 256 µg/mL
MIC (Pseudomonas aeruginosa): > 256 µg/mL
MIC (Acinetobacter baumannii): > 256 µg/mL
MIC [2]: > 256 µg/mL
MIC (Serratia marcescens): > 256 µg/mL
MIC [3]: 0.5 µg/mL (≈ 1.43 µM)
MIC (Staphylococcus aureus [5]): 0.25 µg/mL (≈ 0.713 µM)
MIC (Staphylococcus aureus [6]): 0.5 µg/mL (≈ 1.43 µM)
MIC (Staphylococcus aureus [7]): 0.5 µg/mL (≈ 1.43 µM)

CCc1ccccc1NS(=O)(=O)c1ccc2c(c1)NCC(C)C(=O)S2 (stereo unspecified)
MIC (Staphylococcus aureus [1]): > 64 µg/mL
MIC (Bacillus subtilis): < 0.03 µg/mL
MIC (Escherichia coli): > 256 µg/mL
MIC (Pseudomonas aeruginosa): > 256 µg/mL
MIC (Acinetobacter baumannii): > 256 µg/mL
MIC [2]: > 256 µg/mL
MIC (Serratia marcescens): > 256 µg/mL
MIC [3]: > 64 µg/mL
MIC (Staphylococcus aureus [5]): 4 µg/mL (≈ 10.6 µM)
MIC (Staphylococcus aureus [6]): 2 µg/mL (≈ 5.31 µM)
MIC (Staphylococcus aureus [7]): 2 µg/mL (≈ 5.31 µM)

CCCCN(C)S(=O)(=O)c1ccc(C(=O)Nc2nnc(-c3cccc(OC)c3)o2)cc1
MIC (Staphylococcus aureus [1]): 32 µg/mL (≈ 72 µM)
MIC (Bacillus subtilis): 0.5 µg/mL (≈ 1.12 µM)
MIC (Escherichia coli): > 256 µg/mL
MIC (Pseudomonas aeruginosa): > 256 µg/mL
MIC (Acinetobacter baumannii): > 256 µg/mL
MIC [2]: > 256 µg/mL
MIC (Serratia marcescens): > 256 µg/mL
MIC [3]: 0.5 µg/mL (≈ 1.12 µM)
MIC (Staphylococcus aureus [5]): 16 µg/mL (≈ 36 µM)
MIC (Staphylococcus aureus [6]): 8 µg/mL (≈ 18 µM)
MIC (Staphylococcus aureus [7]): 4 µg/mL (≈ 9 µM)

O=C(Nc1cc(Cl)ccc1Cl)c1cc(Br)cc(Br)c1O
MIC (Staphylococcus aureus [1]): 0.5 µg/mL (≈ 1.14 µM)
MIC (Bacillus subtilis): < 0.03 µg/mL
MIC (Escherichia coli): 8 µg/mL (≈ 18.2 µM)
MIC (Pseudomonas aeruginosa): 16 µg/mL (≈ 36.4 µM)
MIC (Acinetobacter baumannii): 16 µg/mL (≈ 36.4 µM)
MIC [2]: 16 µg/mL (≈ 36.4 µM)
MIC (Serratia marcescens): 16 µg/mL (≈ 36.4 µM)
MIC [3]: 0.5 µg/mL (≈ 1.14 µM)
MIC (Staphylococcus aureus [5]): 0.5 µg/mL (≈ 1.14 µM)
MIC (Staphylococcus aureus [6]): 1 µg/mL (≈ 2.27 µM)
MIC (Staphylococcus aureus [7]): 1 µg/mL (≈ 2.27 µM)

CNC(=O)c1ccsc1NC(=O)c1ccc([N+](=O)[O-])o1
MIC (Staphylococcus aureus [1]): 0.5 µg/mL (≈ 1.69 µM)
MIC (Bacillus subtilis): 0.06 µg/mL (≈ 0.203 µM)
MIC (Escherichia coli): 256 µg/mL (≈ 867 µM)
MIC (Pseudomonas aeruginosa): 128 µg/mL (≈ 433 µM)
MIC (Acinetobacter baumannii): 12 µg/mL (≈ 40.6 µM)
MIC [2]: 32 µg/mL (≈ 108 µM)
MIC (Serratia marcescens): 32 µg/mL (≈ 108 µM)
MIC [3]: 0.5 µg/mL (≈ 1.69 µM)
MIC (Staphylococcus aureus [5]): 0.5 µg/mL (≈ 1.69 µM)
MIC (Staphylococcus aureus [6]): 0.5 µg/mL (≈ 1.69 µM)
MIC (Staphylococcus aureus [7]): 2 µg/mL (≈ 6.77 µM)
